Key:
Details in all cases: stereoisomer not certain
[1] = molecular target: OR6C76 (Homo sapiens) (UniProt A6NM76)
Method in brief: (§1)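 Each receptor–molecule pair is labelled responsive or non-responsive (inactive) according to whether the original authors judged the measured signal statistically different from baseline. The data were taken from the main text and supplementary material of published papers and checked for typos and inconsistencies. Assay methods differed by source, with transient luciferase assays in mammalian cell lines being common.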

[2] = molecular target: OR6F1 (Homo sapiens) (UniProt Q8NGZ6)
Sequence of OR6F1 (Homo sapiens) (Q8NGZ6 whole entry): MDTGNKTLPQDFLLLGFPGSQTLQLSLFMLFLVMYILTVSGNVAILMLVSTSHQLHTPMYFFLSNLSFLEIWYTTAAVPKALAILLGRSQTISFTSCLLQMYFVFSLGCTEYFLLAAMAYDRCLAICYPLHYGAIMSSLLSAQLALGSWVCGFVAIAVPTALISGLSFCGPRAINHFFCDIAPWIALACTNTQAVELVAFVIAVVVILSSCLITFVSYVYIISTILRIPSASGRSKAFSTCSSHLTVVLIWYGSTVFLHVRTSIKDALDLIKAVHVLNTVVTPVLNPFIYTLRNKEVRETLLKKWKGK
Method in brief: as §1

[3] = molecular target: OR6J1 (Homo sapiens) (UniProt Q8NGC5)
Method in brief: as §1
Target sequence in this assay (Q8NGC5 whole entry S250P): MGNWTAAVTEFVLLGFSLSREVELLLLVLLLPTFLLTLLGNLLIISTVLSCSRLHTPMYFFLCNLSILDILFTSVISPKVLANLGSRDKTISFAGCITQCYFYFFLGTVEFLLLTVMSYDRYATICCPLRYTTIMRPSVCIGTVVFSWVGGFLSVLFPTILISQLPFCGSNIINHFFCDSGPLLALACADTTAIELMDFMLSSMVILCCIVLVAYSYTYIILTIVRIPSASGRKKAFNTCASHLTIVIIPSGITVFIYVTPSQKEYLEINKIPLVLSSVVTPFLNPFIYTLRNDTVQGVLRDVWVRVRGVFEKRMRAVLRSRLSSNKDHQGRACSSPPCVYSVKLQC

[4] = molecular target: OR6K2 (Homo sapiens) (UniProt Q8NGY2)
Sequence of OR6K2 (Homo sapiens) (Q8NGY2 whole entry): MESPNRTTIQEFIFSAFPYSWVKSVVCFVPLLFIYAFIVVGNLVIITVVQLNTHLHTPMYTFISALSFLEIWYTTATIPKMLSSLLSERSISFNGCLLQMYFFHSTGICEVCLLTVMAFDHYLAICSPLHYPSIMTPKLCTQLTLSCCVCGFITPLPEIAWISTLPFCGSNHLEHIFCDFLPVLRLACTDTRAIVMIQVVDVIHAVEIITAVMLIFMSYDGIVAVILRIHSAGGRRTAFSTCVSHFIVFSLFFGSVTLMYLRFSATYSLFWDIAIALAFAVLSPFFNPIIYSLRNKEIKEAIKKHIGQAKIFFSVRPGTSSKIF
Method in brief: as §1

[5] = molecular target: OR6K3 (Homo sapiens) (UniProt Q8NGY3)
Sequence of OR6K3 (Homo sapiens) (Q8NGY3 whole entry): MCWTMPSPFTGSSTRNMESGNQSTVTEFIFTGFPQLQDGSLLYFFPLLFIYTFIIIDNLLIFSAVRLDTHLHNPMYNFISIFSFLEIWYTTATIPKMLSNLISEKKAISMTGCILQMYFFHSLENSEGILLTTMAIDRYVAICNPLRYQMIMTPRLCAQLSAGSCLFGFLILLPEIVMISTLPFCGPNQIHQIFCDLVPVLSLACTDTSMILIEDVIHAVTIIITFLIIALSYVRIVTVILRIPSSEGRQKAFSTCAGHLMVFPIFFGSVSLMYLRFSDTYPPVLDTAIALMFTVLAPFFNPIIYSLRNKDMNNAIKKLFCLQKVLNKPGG
Method in brief: as §1

[6] = molecular target: OR6K6 (Homo sapiens) (UniProt Q8NGW6)
Sequence of OR6K6 (Homo sapiens) (Q8NGW6 whole entry): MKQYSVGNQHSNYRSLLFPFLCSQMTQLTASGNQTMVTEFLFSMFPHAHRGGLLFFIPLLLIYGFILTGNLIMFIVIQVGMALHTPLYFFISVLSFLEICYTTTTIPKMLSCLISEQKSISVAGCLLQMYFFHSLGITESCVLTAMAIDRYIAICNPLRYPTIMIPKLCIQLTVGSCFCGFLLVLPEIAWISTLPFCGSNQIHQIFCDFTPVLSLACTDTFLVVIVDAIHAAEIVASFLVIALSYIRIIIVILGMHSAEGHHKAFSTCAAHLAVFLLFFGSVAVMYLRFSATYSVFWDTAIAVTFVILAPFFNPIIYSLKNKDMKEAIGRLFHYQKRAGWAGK
Method in brief: as §1

[7] = molecular target: OR6M1 (Homo sapiens) (UniProt Q8NGM8)
Sequence of OR6M1 (Homo sapiens) (Q8NGM8 whole entry): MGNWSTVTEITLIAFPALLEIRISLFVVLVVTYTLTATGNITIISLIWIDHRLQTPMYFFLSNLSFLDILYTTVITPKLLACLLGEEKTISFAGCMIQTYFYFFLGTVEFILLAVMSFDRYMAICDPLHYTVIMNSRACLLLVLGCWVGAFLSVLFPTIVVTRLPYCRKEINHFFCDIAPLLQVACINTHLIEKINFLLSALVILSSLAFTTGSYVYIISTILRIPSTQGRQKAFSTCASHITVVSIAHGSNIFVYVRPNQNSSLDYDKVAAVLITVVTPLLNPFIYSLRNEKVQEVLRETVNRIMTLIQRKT
Method in brief: as §1

[8] = molecular target: OR6N1 (Homo sapiens) (UniProt Q8NGY5)
Sequence of OR6N1 (Homo sapiens) (Q8NGY5 whole entry): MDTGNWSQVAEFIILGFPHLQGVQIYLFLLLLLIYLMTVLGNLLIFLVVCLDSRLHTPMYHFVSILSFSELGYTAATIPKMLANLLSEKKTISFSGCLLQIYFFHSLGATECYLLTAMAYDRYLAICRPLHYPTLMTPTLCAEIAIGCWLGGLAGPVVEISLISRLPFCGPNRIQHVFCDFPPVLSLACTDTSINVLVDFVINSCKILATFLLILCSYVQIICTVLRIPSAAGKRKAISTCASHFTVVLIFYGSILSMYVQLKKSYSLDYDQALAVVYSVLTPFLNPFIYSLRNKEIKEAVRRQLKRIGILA
Method in brief: as §1

[9] = molecular target: OR6N2 (Homo sapiens) (UniProt Q8NGY6)
Sequence of OR6N2 (Homo sapiens) (Q8NGY6 whole entry): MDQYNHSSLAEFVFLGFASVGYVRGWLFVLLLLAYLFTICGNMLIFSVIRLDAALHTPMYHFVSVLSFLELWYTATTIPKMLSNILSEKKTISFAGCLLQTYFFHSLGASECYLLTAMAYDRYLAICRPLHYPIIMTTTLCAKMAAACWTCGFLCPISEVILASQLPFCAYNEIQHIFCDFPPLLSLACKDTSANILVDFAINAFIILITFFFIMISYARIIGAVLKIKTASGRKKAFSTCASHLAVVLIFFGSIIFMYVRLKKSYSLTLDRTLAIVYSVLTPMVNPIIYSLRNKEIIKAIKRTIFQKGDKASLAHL
Method in brief: as §1

[10] = molecular target: T1, OR6P1 (Homo sapiens) (UniProt Q8NGX9)
T1 sequence (whole entry): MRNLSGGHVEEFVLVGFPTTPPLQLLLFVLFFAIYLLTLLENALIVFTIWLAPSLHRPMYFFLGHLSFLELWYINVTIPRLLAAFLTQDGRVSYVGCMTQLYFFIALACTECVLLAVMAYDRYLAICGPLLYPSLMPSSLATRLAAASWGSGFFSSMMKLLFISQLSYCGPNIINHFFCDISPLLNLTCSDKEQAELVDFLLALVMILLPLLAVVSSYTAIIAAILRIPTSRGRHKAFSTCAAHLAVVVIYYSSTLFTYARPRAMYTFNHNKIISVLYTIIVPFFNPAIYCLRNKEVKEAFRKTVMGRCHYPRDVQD
Method in brief: as §1

[11] = molecular target: OR6Q1 (Homo sapiens) (UniProt Q8NGQ2)
Sequence of OR6Q1 (Homo sapiens) (Q8NGQ2 whole entry): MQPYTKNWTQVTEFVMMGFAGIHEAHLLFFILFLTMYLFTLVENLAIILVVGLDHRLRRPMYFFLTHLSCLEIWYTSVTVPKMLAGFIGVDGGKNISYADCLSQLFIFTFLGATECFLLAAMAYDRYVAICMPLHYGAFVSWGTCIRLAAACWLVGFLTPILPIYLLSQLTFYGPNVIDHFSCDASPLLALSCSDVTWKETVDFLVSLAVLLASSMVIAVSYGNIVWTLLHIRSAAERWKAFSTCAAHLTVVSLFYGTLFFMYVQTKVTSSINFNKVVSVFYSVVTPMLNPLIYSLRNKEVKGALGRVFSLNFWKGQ
Method in brief: as §1

[12] = molecular target: OR6S1 (Homo sapiens) (UniProt Q8NH40)
Sequence of OR6S1 (Homo sapiens) (Q8NH40 whole entry): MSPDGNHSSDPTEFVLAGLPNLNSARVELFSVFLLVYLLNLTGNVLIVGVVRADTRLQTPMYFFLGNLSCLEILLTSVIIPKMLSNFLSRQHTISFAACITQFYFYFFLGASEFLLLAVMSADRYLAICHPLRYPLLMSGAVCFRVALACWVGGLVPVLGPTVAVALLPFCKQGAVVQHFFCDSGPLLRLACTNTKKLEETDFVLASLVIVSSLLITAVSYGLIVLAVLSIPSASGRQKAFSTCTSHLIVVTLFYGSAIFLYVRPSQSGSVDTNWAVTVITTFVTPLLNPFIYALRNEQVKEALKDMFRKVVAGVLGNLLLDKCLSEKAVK
Method in brief: as §1

[13] = molecular target: OR6T1 (Homo sapiens) (UniProt Q8NGN1)
Sequence of OR6T1 (Homo sapiens) (Q8NGN1 whole entry): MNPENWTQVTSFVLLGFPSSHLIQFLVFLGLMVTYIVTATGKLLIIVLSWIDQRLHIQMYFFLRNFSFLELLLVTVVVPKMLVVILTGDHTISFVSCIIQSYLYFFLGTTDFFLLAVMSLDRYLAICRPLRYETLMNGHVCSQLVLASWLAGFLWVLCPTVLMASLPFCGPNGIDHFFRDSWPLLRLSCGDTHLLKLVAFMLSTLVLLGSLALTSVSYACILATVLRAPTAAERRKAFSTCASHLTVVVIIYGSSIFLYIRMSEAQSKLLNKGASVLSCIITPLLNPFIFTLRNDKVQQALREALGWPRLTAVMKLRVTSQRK
Method in brief: as §1

[14] = molecular target: OR6V1 (Homo sapiens) (UniProt Q8N148)
Sequence of OR6V1 (Homo sapiens) (Q8N148 whole entry): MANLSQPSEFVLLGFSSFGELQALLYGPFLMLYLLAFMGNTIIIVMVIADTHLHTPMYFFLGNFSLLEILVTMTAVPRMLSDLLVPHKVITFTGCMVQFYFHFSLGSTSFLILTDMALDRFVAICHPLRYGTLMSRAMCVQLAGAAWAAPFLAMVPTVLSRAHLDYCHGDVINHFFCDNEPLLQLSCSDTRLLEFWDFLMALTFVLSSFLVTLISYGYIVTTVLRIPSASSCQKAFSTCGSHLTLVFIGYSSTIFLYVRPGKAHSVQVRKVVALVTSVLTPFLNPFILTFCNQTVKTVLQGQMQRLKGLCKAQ
Method in brief: as §1

[15] = molecular target: OR6J1 (Homo sapiens) (UniProt Q8NGC5); remark: listed apart in the source
Method in brief: as §1
Target sequence in this assay (Q8NGC5 whole entry): as the sequence (Q8NGC5 whole entry S250P) above, with P250S counted along it

[16] = system: OR6K3
Sequence of OR6K3 (as listed by the source): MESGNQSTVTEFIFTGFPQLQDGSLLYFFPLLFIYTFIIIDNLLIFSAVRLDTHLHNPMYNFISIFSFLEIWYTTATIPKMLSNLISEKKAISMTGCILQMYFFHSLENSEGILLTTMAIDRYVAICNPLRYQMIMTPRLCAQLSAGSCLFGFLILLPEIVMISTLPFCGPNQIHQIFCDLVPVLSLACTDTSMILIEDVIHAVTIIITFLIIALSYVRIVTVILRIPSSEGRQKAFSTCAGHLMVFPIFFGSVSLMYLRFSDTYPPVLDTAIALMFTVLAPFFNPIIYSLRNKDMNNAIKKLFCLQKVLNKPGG
Method in brief: as §1

[17] = system: OR6M1 R224C
Sequence of OR6M1 R224C (as listed by the source, stated change not applied): as the sequence (Q8NGM8 whole entry) above, with R224C counted along it
Method in brief: as §1

[18] = system: OR6M1 T276K
Sequence of OR6M1 T276K (as listed by the source, stated change not applied): as the sequence (Q8NGM8 whole entry) above, with T276K counted along it
Method in brief: as §1

[19] = system: OR6S1 T42I V156I
Method in brief: as §1

[20] = system: OR6T1 N2D
Sequence of OR6T1 N2D (as listed by the source): as the sequence (Q8NGN1 whole entry) above, with N2D counted along it
Method in brief: as §1
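Also: active if original authors judged signal statistically different from baseline.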

Sequence of OR6C76 (Homo sapiens) (A6NM76 whole entry): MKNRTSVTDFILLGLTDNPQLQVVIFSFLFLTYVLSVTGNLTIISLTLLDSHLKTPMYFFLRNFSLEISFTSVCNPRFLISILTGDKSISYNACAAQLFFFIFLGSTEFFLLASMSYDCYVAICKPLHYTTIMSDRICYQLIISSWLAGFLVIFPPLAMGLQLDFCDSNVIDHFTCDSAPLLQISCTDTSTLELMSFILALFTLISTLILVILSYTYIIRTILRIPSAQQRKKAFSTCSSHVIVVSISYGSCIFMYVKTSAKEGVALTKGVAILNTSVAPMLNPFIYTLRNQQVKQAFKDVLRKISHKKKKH

| Compound | odorant receptor agonist call [1] | odorant receptor agonist call [2] | odorant receptor agonist call [3] | odorant receptor agonist call [4] | odorant receptor agonist call [5] | odorant receptor agonist call [6] | odorant receptor agonist call [7] | odorant receptor agonist call [8] | odorant receptor agonist call [9] | odorant receptor agonist call [10] | odorant receptor agonist call [11] | odorant receptor agonist call [12] | odorant receptor agonist call [13] | odorant receptor agonist call [14] | odorant receptor agonist call [15] | odorant receptor agonist call [16] | odorant receptor agonist call [17] | odorant receptor agonist call [18] | odorant receptor agonist call [19] | odorant receptor agonist call [20] |
| --- | --- | --- | --- | --- | --- | --- | --- | --- | --- | --- | --- | --- | --- | --- | --- | --- | --- | --- | --- | --- |
| Cc1c([N+](=O)[O-])c(C)c([N+](=O)[O-])c(C(C)(C)C)c1[N+](=O)[O-] | inactive | inactive | inactive | inactive | inactive | inactive | inactive | inactive | inactive | inactive | inactive | inactive | inactive | inactive |  |  |  |  |  |  |
| COc1ccc(C=O)cc1 |  |  |  |  |  |  |  |  |  | active |  |  |  |  |  |  |  |  |  |  |
| C=CCOC(=O)Cc1ccccc1 | inactive | inactive |  | inactive |  | inactive | inactive | inactive | inactive | inactive | inactive | inactive | inactive | inactive | inactive | inactive | inactive | inactive | inactive | inactive |

Reference: the M2OR odorant receptor database
